In article PMC8935478 (Journal of medicinal chemistry, 2021):

Columns and labels:
MOLM-13 = assay: Cell growth inhibition, CellTiter-Glo; type: cell-based
MV4;11 = assay: Cell growth inhibition, CellTiter-Glo; type: cell-based, human
[1] = tested on: HOXA9 mRNA in MV4;11 cells; assay: qRT-PCR gene expression in MV4; type: cell-based, human; conditions: 24h of treatment
Outline: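 Total RNA from in vitro-grown cells isolated with RNeasy. cDNA made with a High-Capacity reverse transcription kit. TaqMan gene expression assays with gene-specific primers amplified HOXA9, MEIS1, ITGAM, GAPDH and HPRT1. Relative transcript levels calculated by the comparative Ct method.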

[2] = tested on: MV4;11 subcutaneous tumors; assay: MV4; type: in vivo, mice; conditions: 100 mg/kg daily for 26 days, oral gavage; 157 mm^3 at the beginning of the treatment
Outline: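 Female C.B-17 SCID mice (5–6 weeks) implanted sc in the right flank with 5×10^6 MV4;11 cells in 1:1 Matrigel. Randomized once tumors reached the target volume. Dosed once daily by oral gavage at 10 ml/kg; vehicle 0.5% MC (400cP) + 0.2% Tween 80 (w/w). Body weight recorded daily. Calipers three times weekly; volume = 0.5×W×W×L; mean ± SEM. Regrowth followed to day 45 after treatment start.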

C=CC(=O)N1CC(S(=O)(=O)c2ccc(N3CC(CN4CCC([C@@](CN5CCC5)(c5cccc(F)c5)[C@H]5CCC[C@@H]5NC(=O)OC)CC4)(OC)C3)cc2)C1 [Compound 20, Methyl ((1S,2R)-2-(1-(1-((1-(4-((1-acryloylazetidin-3-yl)sulfonyl)phenyl)-3-methoxyazetidin-3-yl)methyl)piperidin-4-yl)-2-(azetidin-1-yl)-1-(3-fluorophenyl)ethyl)cyclopentyl)carbamate]
Fold less potent than compound 19 in inhibiting growth (MOLM-13; MOLM-13, ratio of IC50): 8 fold | Fold less potent than compound 19 in inhibiting growth (MV4;11; MV4;11, ratio of IC50): 49 fold

COC(=O)N[C@H]1CCC[C@@H]1[C@](CN1CCC1)(c1cccc(F)c1)C1CCN(CC2(OC)CN(c3ccc(S(=O)(=O)C4CN(C(=O)/C=C/CN(C)C)C4)cc3)C2)CC1 [Compound 19, Methyl ((1S,2R)-2-(2-(azetidin-1-yl)-1-(1-((1-(4-((1-((E)-4-(dimethylamino)but-2-enoyl)-azetidin-3-yl)sulfonyl)phenyl)-3-methoxyazetidin-3-yl)methyl)piperidin-4-yl)-1-(3-fluorophenyl)ethyl)cyclopentyl)carbamate]
Fold more potent than compound 17 in inhibiting proliferation (MOLM-13; MOLM-13, ratio of IC50): 9 fold | Fold more potent than compound 17 in inhibiting proliferation (MV4;11; MV4;11, ratio of IC50): 72 fold

C=CC(=O)N1CCC[C@H](S(=O)(=O)c2ccc(N3CC(CN4CCC([C@@](CN5CCC5)(c5cccc(F)c5)[C@H]5CCC[C@@H]5NC(=O)OC)CC4)(OC)C3)cc2)C1 [Compound 22, Methyl ((1S,2R)-2-(1-(1-((1-(4-(((S)-1-acryloylpiperidin-3-yl)sulfonyl)phenyl)-3-methoxy-azetidin-3-yl)methyl)piperidin-4-yl)-2-(azetidin-1-yl)-1-(3-fluorophenyl)ethyl)-cyclopentyl)carbamate]
Times more potent than compound 21 (MOLM-13; MOLM-13): 2 times | Times more potent than compound 21 (MV4;11; MV4;11): 2 times

CCC(=O)N1C[C@@H]2C[C@H]1CN2S(=O)(=O)c1ccc(N2CC(CN3CCC([C@@](CN4CCC4)(c4cccc(F)c4)[C@H]4CCC[C@@H]4NC(=O)OC)CC3)(OC)C2)cc1 [Compound 26, Methyl ((1S,2R)-2-(2-(azetidin-1-yl)-1-(3-fluorophenyl)-1-(1-((3-methoxy-1-(4-(((1S,4S)-5-propionyl-2,5-diazabicyclo[2.2.1]heptan-2-yl)sulfonyl)phenyl)azetidin-3-yl)methyl)piperidin-4-yl)ethyl)cyclopentyl)carbamate]
Times less potent than 24 in inhibition of cell growth (MOLM-13; MOLM-13): > 10 times | Times less potent than 24 in inhibition of cell growth (MV4;11; MV4;11): > 10 times

C=CC(=O)N1C[C@@H]2C[C@H]1CN2S(=O)(=O)c1ccc(N2CC(CN3CCC([C@@](CN4CCC4)(c4cccc(F)c4)[C@H]4CCC[C@@H]4NC(=O)OC)CC3)(OC)C2)cc1 [Compound 24, Methyl ((1S,2R)-2-(1-(1-((1-(4-(((1S,4S)-5-acryloyl-2,5-diazabicyclo[2.2.1]heptan-2-yl)-sulfonyl)phenyl)-3-methoxyazetidin-3-yl)methyl)piperidin-4-yl)-2-(azetidin-1-yl)-1-(3-fluoro-phenyl)ethyl)cyclopentyl)carbamate]
Fold more potent than compound 20 (MOLM-13; MOLM-13): 8–10 fold | Fold more potent than stereoisomer compound 25 (MOLM-13; MOLM-13, ratio of IC50): 9 fold | Fold more potent than compound 20 (MV4;11; MV4;11): 8–10 fold | Fold more potent than stereoisomer compound 25 (MV4;11; MV4;11, ratio of IC50): 40 fold | Concentration as low as which HOXA9 gene expression is effectively modulated [1]: 10 nM | Average tumor volume on day 26 of the treatment [2]: 106 mm^3

C=CC(=O)N1CCC[C@@H](S(=O)(=O)c2ccc(N3CC(CN4CCC([C@@](CN5CCC5)(c5cccc(F)c5)[C@H]5CCC[C@@H]5NC(=O)OC)CC4)(OC)C3)cc2)C1 [Compound 23, Methyl ((1S,2R)-2-(1-(1-((1-(4-(((R)-1-acryloylpiperidin-3-yl)sulfonyl)phenyl)-3-methoxy-azetidin-3-yl)methyl)piperidin-4-yl)-2-(azetidin-1-yl)-1-(3-fluorophenyl)ethyl)cyclopentyl)-carbamate]
Times more potent than compound 21 (MOLM-13; MOLM-13): 2 times | Times more potent than compound 21 (MV4;11; MV4;11): 2 times
